Assay results: ChEMBL document CHEMBL1125330, “N-substituted pyrazino[2,3-c][1,2,6]thiadiazine 2,2-dioxides. A new class of diuretics” (J Med Chem, 1992)
Values belong to the compound of their own block, whether it stands above or below them.

Legend:
Conditions in all cases: in vivo
Rattus norvegicus [1] = species on record: Rattus norvegicus; experiment: Mean urinary output in rats (Control/Drug treatment value); value 22.8/35.1; type: ADME, organism-based, Urine
In short: (§1)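 Water-loaded male Sprague-Dawley rats (HC/CFY, 175-200 g), eight per group, deprived of food and water 18 h. Single oral gavage of 20-25 mg/kg (some 10 mg/kg) in 1% CMC/0.1% Tween 80, then distilled water 2.5 mL/100 g bw po. Cumulative urine over 6 h in metabolic cages; mean mL/6 h/kg bw vs vehicle group.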

Rattus norvegicus [2] = species on record: Rattus norvegicus; experiment: Mean sodium excretion in rats (Control/Drug treatment value); value 0.41/2.06; type: ADME, organism-based
Rattus norvegicus [3] = species on record: Rattus norvegicus; experiment: Mean urinary output in rats (Control/Drug treatment value); value 25.4/33.8; type: ADME, organism-based, Urine; in short: as §1
Rattus norvegicus [4] = species on record: Rattus norvegicus; experiment: Mean sodium excretion in rats (Control/Drug treatment value); value 0.48/0.95; type: ADME, organism-based
Rattus norvegicus [5] = species on record: Rattus norvegicus; experiment: Mean sodium excretion in rats (Control/Drug treatment value); value 0.5/1.79; type: ADME, organism-based
Rattus norvegicus [6] = species on record: Rattus norvegicus; experiment: Mean urinary output in rats (Control/Drug treatment value); value 27.7/36.4; type: ADME, organism-based, Urine
Rattus norvegicus [7] = species on record: Rattus norvegicus; experiment: Mean sodium excretion in rats (Control/Drug treatment value); value 0.44/2.68; type: ADME, organism-based
Rattus norvegicus [8] = species on record: Rattus norvegicus; experiment: Mean urinary output in rats (Control/Drug treatment value); value 26.1/45.7; type: ADME, organism-based, Urine; in short: as §1

V (Rattus norvegicus [1]): 1.5
Na (Rattus norvegicus [2]): 5
Structure (SMILES): CCCN1c2nc(CC)c(C)nc2C(N)=NS1(=O)=O

V (Rattus norvegicus [3]): 1.3
Na (Rattus norvegicus [4]): 2
Structure (SMILES): CCc1nc2c(nc1CC)N(CC)S(=O)(=O)N=C2N

V (Rattus norvegicus [6]): 1.3
Structure (SMILES): CCN1c2nc(C)c(C)nc2C(N)=NS1(=O)=O
Na (Rattus norvegicus [5]): 3.6 m equiv 6hr-1 kg-1 (body weight)-1

Na (Rattus norvegicus [7]): 6.1
V (Rattus norvegicus [8]): 1.8
Structure (SMILES): CCCN1c2nc(C)c(C)nc2C(N)=NS1(=O)=O
